IMP-1 inhibitor: IMP-1 metallo-beta-lactamase inhibitors, primary screen, biochemical, epi-absorbance readout, Pseudomonas aeruginosa enzyme; metallo-beta-lactamase IMP-1 (Pseudomonas aeruginosa); purified IMP-1, nitrocefin hydrolysis, epi-absorbance fluorescence; inhibition, % at 5.6 µM; 290,000 tested, 0.45% active;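 active = inhibition above the mean plus 3 SD of all compounds in the same screening run, cut at about 4.5% in these data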;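 also: 0% = IMP-1 with DMSO and 100% = DMSO wells lacking enzyme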
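System: purified IMP-1; amount: IMP-1 0.2 nM before substrate addition; compound: single dose, 5.6 µM; times: 25 °C, 15 min preincubation, 25 min reaction; signal: Epi-absorbance via hydrolysed-nitrocefin quenching of white-plate fluorescence, 480/530 nm, EDTA stop; benchmarks: DMSO with and without IMP-1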
Mdm2-MdmX inh: inhibitors of human Mdm2-MdmX association, primary screen, cell-based, luminescence, split luciferase, SaOS-2, uHTS; Protein Mdm4 (Homo sapiens) + E3 ubiquitin-protein ligase Mdm2 (Homo sapiens), …; 330,000 tested, 3% active; SaOS-2 split-luciferase Mdm2/MdmX complementation; AID 485346, 2010; inhibition, % at 8 µM;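 active = inhibition of at least 50% at 8 µM in the primary screen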
697 NFkB inh: inhibitors of PMA/ionomycin-induced NF-kB reporter, 697 cells, primary screen, B-cell NF-kB inhibitor project, cell-based, luminescence, uHTS; 697 B-cell NF-kB luciferase reporter, 16 h; inhibition, % at 4 µM; 330,000 tested, 0.33% active; AID 435022, 2010; in the data active = inhibition above about 35%
aSyn 5UTR inh: MLPCN primary screen, SNCA 5' untranslated region. alpha-synuclein 5'UTR reporter, inhibitor activity. inhibition, % (tested at 7.5 µM). 300,000 tested, 0.82% active. AID 1813, 2009; in the data active = inhibition above about 60%;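 also: H4 neuroglioblastoma cells stably carrying SNCA 5'UTR luciferase fusion; 0% = DMSO wells and 100% = positive control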
VIM-2 inhibitor: VIM-2 metallo-beta-lactamase inhibitors, primary screen, biochemical, epi-absorbance readout, Pseudomonas aeruginosa enzyme. purified VIM-2, nitrocefin hydrolysis, epi-absorbance fluorescence. inhibition, % at 5.6 µM. 290,000 tested, 0.89% active;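 active = inhibition above the mean of all tested compounds plus 3 SD, cutoff set per screening run, cut at about 7.5% in these data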;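 also: red hydrolysis product quenches plate fluorescence so inhibitors raise well fluorescence; 0% = enzyme with DMSO and 100% = DMSO without enzyme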
Jurkat NFkB inh: inhibitors of induced NF-kB luciferase reporter, primary screen, TCR NF-kB activation inhibitor project, cell-based, luminescence, uHTS | 330,000 tested, 0.53% active | inhibition, % at 4 µM | Jurkat, PMA/ionomycin-induced NF-kB luciferase reporter; in the data active = inhibition above about 50%
Jurkat NFkB conf: PMA/ionomycin-induced NF-kB reporter inhibitors, Jurkat retest, confirmation, T-cell NF-kB inhibitor project, cell-based, luminescence, single concentration; shares compounds with Jurkat NFkB inh; Jurkat NF-kB luciferase, 16 h; inhibition, % at 4 µM; 2,700 tested, 27% active;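 active = inhibition reaching about 45% at 4 µM in either replicate, limit read from the data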;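 also: plate controls were PMA/ionomycin stimulated DMSO wells for no effect and unstimulated DMSO wells for full effect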
Active calls of the source: *; x = not tested or not shown. Shown are actives, neighbours in structure and some others; about 4.7% of the full set was active somewhere.

SMILES	IMP-1 inhibitor	Mdm2-MdmX inh	697 NFkB inh	aSyn 5UTR inh	VIM-2 inhibitor	Jurkat NFkB inh	Jurkat NFkB conf
Cc1no[n+]([O-])c1COc1ccc(/C=N/n2nnnc2N)cc1	-1	-8	-11	-59	2	50*	14
COC(=O)c1cccc(NC(=O)NC(=O)c2ccccc2Cl)c1	-5	27	3	95*	0	62*	-7
Cc1ccc(CNC(=O)Cc2ccc(-n3cccc3)cc2)cc1	-3	39	-42	-3	0	53*	4
CC1(C)CC2CC(C)(CN2S(=O)(=O)c2ccc(C(=O)Nc3cccc(S(=O)(=O)N4CCOCC4)c3)cc2)C1 (stereo unspecified)	-1	20	-16	19	0	63*	69*
CCOc1ccc(N2CC(C(=O)NCCc3c[nH]c4ccc(C)cc34)CC2=O)cc1 (stereo unspecified)	-3	4	-8	15	0	-4	x
CC(=Nc1ccccc1C)C1=C(O)CSC1=O	2	-7	-46	-29	-4	-28	x
Cc1ccc(-n2c(-c3cccc(C)c3)n[nH]c2=S)cc1	-4	-7	14	31	0	1	x
Cc1nc(SCC(=O)NCC2CCCO2)c2c3c(sc2n1)CCC3 (stereo unspecified)	-2	24	10	3	4	10	x
Cc1cc(C)n(-c2nc3ccccc3c(=O)n2OCC(=O)N(C)C)n1	-3	13	-17	5	-4	-5	x
O=[N+]([O-])c1ccc(/C=N/Nc2nc(N3CCCC3)nc(N3CCCC3)n2)o1	-3	17	14	-15	3	3	x
CN1C2=CC=CC=CC2=[N+](C)C12C([N+](=O)[O-])=CC(=[N+]([O-])[O-])C=C2[N+](=O)[O-] (stereo unspecified)	-3	31	-80	-73	-4	73*	19
Cc1cc(C)cc(NC(=O)c2ccc([N+](=O)[O-])o2)c1	-3	32	25	-31	-2	87*	48*
Clc1ccc(-c2nnc(-c3ccccc3Cl)o2)cc1	-1	-120	-203	-82	0	-194	-129
CCOC(=O)c1sc(=NC(=O)c2ccc(F)cc2)n(C)c1C	-3	-143	-198	-104	1	-154	-121
Cc1ccc(C(CC(=O)O)C2CCOC(C)(C)C2)cc1 (stereo unspecified)	-8	13	16	9	-3	5	x
Cc1ccc(NC(=O)C2CCN(S(=O)(=O)c3ccc4ccccc4c3)CC2)nc1	x	-18	-11	x	x	-9	x
CC(=O)Nc1ccc(S(=O)(=O)N2c3ccc(F)cc3CCC2C)cc1 (stereo unspecified)	x	49	-21	7	x	57*	42
Clc1ccc(OCc2nc(-c3ccncc3)no2)c(Br)c1	-3	-147	-196	-119	-2	-166	-96
Cc1ccc(N2NC(=O)/C(=C/c3ccc(-c4ccc(Cl)c(C(=O)O)c4)o3)C2=O)cc1	-2	13	7	-21	-4	-5	x
CCOC(=O)[C@@H]1[C@H]2COc3ccccc3[C@@H]2N2C(=O)N(c3ccc(F)cc3)C(=O)[C@]12C	x	9	16	5	x	-4	x
CCOC(=O)c1c(C)[nH]c(C(=O)N/N=C/c2ccc(Br)cc2)c1C	-3	46	-72	39	-4	79*	46
Cc1ccccc1OCCCn1c(CO)nc2ccccc21	-4	-9	-7	-21	-3	-18	x
CCOC(=O)c1ccc(NC(=O)C(=O)NCc2ccco2)cc1	-4	14	-32	-82	-2	-17	x
O=C(Nc1ccn(Cc2ccccc2F)n1)c1ccc(COc2ccc(Br)cc2)cc1	-2	7	-30	-68	-4	53*	52*
O=C(COc1cccc2cccnc12)N/N=C/c1ccccc1O	0	40	-1	10	1	6	x
CCN1CCN(c2cc(C)c3cc(NC(=O)c4ccc(OC)c(OC)c4)ccc3n2)CC1	-4	38	-63	-72	-3	57*	29
Fc1ccc(-n2nnc(-c3cccnc3Cl)n2)cc1	-3	-176	-152	-86	-1	-152	-76
O=C(Nc1ccc(Br)cn1)c1cccc2c1-c1ccccc1C2=O	-3	46	6	-11	-2	61*	18

Screening results from PubChem BioAssay.
